According to the EternaBench riboswitch data:

Test system: MS2 coat protein
Test: apparent Kd, MS2 coat protein; higher = weaker binding; RNA-MaP array; FMN 200 µM where present
Method in brief: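 Two titrations, one without ligand and one with constant ligand, were run with SNAP-549-labelled MS2 coat protein from 0.7 or 1.5 nM, doubling to 3 µM. The targets were designs transcribed by stalled E. coli RNA polymerase on Illumina sequencing-chip clusters, in 100 mM Tris-HCl pH 7.5, 80 mM KCl, 4 mM MgCl2, BSA, DTT, yeast tRNA and Tween-20. The apparent Kd is the median of filtered per-cluster binding-curve fits, with green signal normalised to red-channel RNA signal and control-cluster median Fmax.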

[1] = designed as: OFF switch for flavin mononucleotide, no ligand
[2] = ligand present: flavin mononucleotide, designed as: OFF switch for flavin mononucleotide
[3] = designed as: ON switch for flavin mononucleotide, no ligand
[4] = ligand present: flavin mononucleotide, designed as: ON switch for flavin mononucleotide

Sequence | apparent Kd [1] | apparent Kd [2] | apparent Kd [3] | apparent Kd [4]
GGUGCGUUUGUGAGGAUAUGCUGGUCCUUGGAUCAGCAGAAGGCACAUGAGGAUCACCCAUGUGGUGUCGGUCC | 416 nM | 37.6 nM |  | 
UAUGGUAAAGUCAGGAUAUACGUACGUCGUUCUAGGUAGAAGGGACAUGAGGAUCACCCAUGUAUGGUAGUGUU | 90 nM | 88.9 nM |  | 
CUAUAGAUAUCAGGAUAUCUAUUUCCAACAUGAGGAUCACCCAUGUUGAGGAUCACCCAUGUAAAGGAGAAGGGAUAUCUAUAG |  |  | 69.1 nM | 16.4 nM
ACUGGUCGAGGAUAUACAUGAGGAUCACCCAUGUCGAUCAACCAGCGAUAGCUGGAAUGUAGAAGGCGACCAGU | 200 nM | 446 nM |  | 
ACUAAUAGAGGAUAUACAGUUUAUUACAUGAGGAUCACCCAUGUUCUUCAAUGUAUAUAAGUAGAAGGCUAUGGAA | 43.3 nM | 187 nM |  | 
CCGGAAAUACAGGAUAUAGGAGUCAAUAGACUCCUAGAAGGGUAUACAUGAGGAUCACCCAUGUGUCCUACCGG | 35 nM | 35.6 nM |  | 
AGUGGGCUAGGAUAUCGAUGAACUCACAUGAGGAUCACCCAUGUGUCUUCGGUGGGCUCACGAGAAGGAGUAAGUU | 17.6 nM | 23.2 nM |  | 
GGUGGACAUGAGGAUCACCCAUGUGAGGAUAUCGGCUGGCUAGUGGCUGACGGCUGCUCGAGAAGGCGCAUUGU | 78.3 nM | 107 nM |  | 
UGUUGUAUUACAGGAUAUCUAGUAUUUAUAUUUAGAGAAGGGUAUUCACAUGAGGAUCACCCAUGUAUAUACGAGGAAGUUGUG |  |  | 46.3 nM | 49.2 nM
AGAUUUUUACAUGAGGAUCACCCAUGUUAAUAGGUGUUUGUCAGAAGGCAUUAUGAGAGAAUUAAUGAGGAUAUGAAGUUUCAU |  |  | 40.4 nM | 27.8 nM
UAGCUUGACGCAGGAUAUCCAAGGCUGAAAUGAGGAGAAGGGCGCCAAACAUGAGGAUCACCCAUGUAUUAUGCAGGGUCCUCG | 302 nM | 152 nM |  | 
UGACAUAUAUAGAAGGGUAGUAGGGUAUUACAUGAGGAUCACCCAUGUAUUAUAGGAUAUGUAUAAAGUUAUUAUUCAAGUAAA | 15.8 nM | 13 nM |  | 
CGGUCGAUAUCAGGAUAUCGAUUAAUUACAUGAGGAUCACCCAUGUUGACAAGGAAUAUAACAUGCGAGAAGGGAUUACGAUCG |  |  | 10.1 nM | 8.45 nM
CUCUUGUUAGGAUAUCAAACUGGCAGCGGAGCUGGCAGAAGUGAGAAGGGACAUGAGGAUCACCCAUGUAAGAA | 69.2 nM | 228 nM |  | 
CAUUUGUGAGGAUAUCAGGUGUGCUAGCGUACUGGUACAUCUGAGAAGGCACAUGAGGAUCACCCAUGUUCCUC | 50 nM | 312 nM |  | 
AAAGGUACAGGAUAUGCGUGGAAAAAGUGUAUUCAAAAAAAACAUGAGGAUCACCCAUGUAGAAGGGUACCAAA | 81 nM | 269 nM |  | 
UACAUAAAUGAAGGAUAUCGAUAUCCAACAUGAGGAUCACCCAUGUUGAGGAUCACCCAUGUAAAUGAGAAGGUUAACAUAACU |  |  | 70.5 nM | 73.5 nM
AAAGGACGAGGAUAUACAUGAGGAUCACCCAUGUGUAAAACGUAAUAAAAUAACUUAUGUAGAAGGCGUCCAAA | 30.6 nM | 216 nM |  | 
GGUUGUCAUAGUCAUCCUUUCCGUACAUGAGGAUCACCCAUGUAGGAUAUGCUACUCAAAGAGUAGCAGAAGGGCGUGUGUCUU | 17.2 nM | 18.8 nM |  | 

Sequence | apparent Kd [1] | apparent Kd [2] | apparent Kd [3] | apparent Kd [4]
GUUUAGUGAGGAUAUGCGGCAUCGAUCGAGCGCGGUCGGCUACAGAAGGCACAUGAGGAUCACCCAUGUUUCUC | 41 nM | 278 nM |  | 
AUCAGCUCGACAGGAUAUACAUCACUGCUUCGGCAGUGUAUCUUAAUAACAUGAGGAUCACCCAUGUAGAAGGGUCGAGCUGAU | 17.8 nM | 31.6 nM |  | 
GGUACUCAAAGAGUACCAAUACGAACAUGAGGAUCACCCAUGUAGGAUAUGCUACUCAAAGAGUAGCAGAAGGACAUGUGCUUU | 38.8 nM | 252 nM |  | 
GUCUUAUUACAGAAGGUGUUUUACAUGAGGAUCACCCAUGUUUUAAUGUUUAAAUUUGAUAUUUACAAGGAUAUGUACUAAUCU |  |  | 27.7 nM | 19.4 nM
GGAUAGGUCAGAGGAUAUACGUGCUAGAGAUACUAGCAAAAUUUCCUCACAUGAGGAUCACCCAUGUAGAAGGCUGUCCUAUCG | 12.4 nM | 278 nM |  | 
AAUAGUGGCGUAGGAUAUCUGCGUACAUGAGGAUCACCCAUGUCUCCCAACUGCUGAGCUGGGACAGAGAAGGGCGACCGCAUA |  |  | 225 nM | 85.4 nM
GGCCCACAUGAGGAUCACCCAUGUGAGGAUAUGUUAGUUUCGGCGAAAGCCGAAAUUAACAGAAGGCACAGGCC | 11.7 nM | 13.6 nM |  | 
CCCUCACAUGAGGAUCACCCAUGUCAGGAUAUGCGCGGCCAAAAGGGCUGCUAAGGCAGCAGAAGGGACGUGAA | 15.9 nM | 19.5 nM |  | 
AUAUUCUAGAUAGGAUAUACUGAGGUUGAAUGGGUAGAAGGAUCGUUAGAGUGGACUACAUGAGGAUCACCCAUGUUGUUUAUU |  |  | 48.3 nM | 42.7 nM
GAUUAACAUGAGGAUCACCCAUGUGAGGAUAUGGACUGGCUCACUUUUCGAUUCCCGUCUAGAAGGCGCAUUUU | 50.1 nM | 50.1 nM |  | 
UAUGUUGUUGUGAGGAUAUACUUAGUUUGACCGUAGUAGAAGGCACAUGAGGAUCACCCAUGUAGAUGCUUGGU | 5.75 nM | 10.8 nM |  | 
UAUCCGUCAGUAGGAUAUAUGCCGAGUCAUUGCAUAGAAGGACUGACAUGAGGAUCACCCAUGUCAGAUUGCGCUGGUCUUCCG | 6.24 nM | 6.68 nM |  | 
UUUUUGUGAGGAUAUCAGUAGUAAAUAAAUAAAAUAACUACUGAGAAGGCACAUGAGGAUCACCCAUGUUCUUU | 18.9 nM | 49.6 nM |  | 
GCACUGACAGGAUAUACAUGAGGAUCACCCAUGUGACCCUUAUAGUACUCGCGUACUGGUAGAAGGGUCUGUGC | 78.8 nM | 558 nM |  | 
CGCUGUAACGCAGGAUAUGCAUUGGAUUACAAUGCAGAAGGGCGAUUACAUGAGGAUCACCCAUGUGUAAACAGUGAAGAAGAG |  |  | 220 nM | 41.2 nM
ACACAGCAAGGAUAUACAUGAGGAUCACCCAUGUGGUGGCCGUUACGGUAGGACUAGUGUAGAAGGUGCAGUGG | 519 nM | 177 nM |  | 
CAUCAAAGAAUACCAGGGCAUUAAUGAGAAGGCCAACCACAUGAGGAUCACCCAUGUACGGGAGUGGAGGAUAUCAGUGGGCCG |  |  | 52.5 nM | 6.43 nM
UGUACGUGAGGAUAUGGACGUAUCGAAGACAAGCUACGAUACCAGAAGGUACAUGAGGAUCACCCAUGUGGUUC | 376 nM | 370 nM |  | 
GCCUGCUGGCGAGGAUAUUCUGUGCGGUUUCGGCUCGUGUCUGUUACAUGAGGAUCACCCAUGUGGGAGAAGGUGUCUGUGGCC | 7.76 nM | 7.28 nM |  | 

Sequence | apparent Kd [1] | apparent Kd [2] | apparent Kd [3] | apparent Kd [4]
AAAAAGUGAGGAUAUACAUGAAAAAAAAAAAAAAAAAAAAAACAUGAGGAUCACCCAUGUAGAAGGCGCAAAAA | 55.1 nM | 45.7 nM |  | 
ACAUGUAAUGUAGGAUAUUUUACACAUGAGGAUCACCCAUGUGACCAGAGGCUUUGCUAUGAGUAAAAGAAGGGUAUGUACAUG | 61.8 nM | 60.4 nM |  | 
GGGAUGCUAGGAUAUACAUCGGGCUCCAGGAUGUUCCGGGAACAUGAGGAUCACCCAUGUAGAAGGAGCUAAAG | 67.9 nM | 53.5 nM |  | 
GUUUCGUGAGGAUAUGUGGCUUCGAUCGUGCGAACGAGGCUACAGAAGGCACAUGAGGAUCACCCAUGUUCCUC | 37.4 nM | 481 nM |  | 
AAUUUACAUGAGGAUCACCCAUGUGAGGAUAUGAUACUAUGUACUUCGGUACAUAGUAUCAGAAGGCAUGUGGG | 27.2 nM | 21.4 nM |  | 
UUAUUUUUACAGAAGGUUUAAUAAUAUGUAUGAGAAGGAUAUGUAACAUGAGGAUCACCCAUGUUUUGUCUAUAUGAGGAUCAU | 8.2 nM | 7.9 nM |  | 
UAUAUUUAUGUAGGAUAUGGUCUAUAAAAUAGACCAGAAGGACAUGAGGAUCACCCAUGUAUGAAAUUCCAUAAUUGCCGUGUA | 11.4 nM | 11.4 nM |  | 
UAAGUUUAGGUAGGAUAUACUUUCAAUUUCUCUUUCCUUACAUGAGGAUCACCCAUGUUUACAUUGUAGAAGGACCACUAUGUU | 31.8 nM | 26.8 nM |  | 
CGCUAGUCAGGAUAUACGAACAUGUCACAAGACGUGAAGGGACAUGAGGAUCACCCAUGUAGAAGGGACUAGCA | 44.1 nM | 171 nM |  | 
AAAACAUGAGGAUCACCCAUGUAAAGAACGGUUAAUAGAUCUGAGGAUAUACUAGAAUUUAGGUAGUAGAAGGCAGUGGGUACA |  |  | 35 nM | 26.2 nM
UGAUUGCCUGUAAGGAUAUCUACGGCCGUUCGCUGGGAGAAGGUACAUGAGGAUCACCCAUGUACAGUCAUGGG | 42.9 nM | 93.5 nM |  | 
AAUAAACAUGAGGAUCACCCAUGUCAGGAUAUGCGUCUAACCUAAUACCAUAGAUACGGCAGAAGGGACUAAUA | 50.2 nM | 33.8 nM |  | 
AAAAUCUAUAGAGGAUAUCCAUACACUGCAUACGGAGAAGGCUAACAAUCAUGAGGACAUGAGGAUCACCCAUGUUGUGACCAU |  |  | 19.9 nM | 13.6 nM
UCGAACUUUCGUGUAAUUCGCACAUGAGGAUCACCCAUGUACGAGGAUAUGUACCUAAACGGCUAACAGAAGGCGUACUGGGCA | 170 nM | 106 nM |  | 
GGUUACAAGUAAGGAUAUGCAUAUGAAACAUAUGCAGAAGGUACAUGAGGAUCACCCAUGUUAUUGCAAAGCGAAUAAGUAACC | 15.6 nM | 20.9 nM |  | 
ACAAAGAGCCAAGGAUAUACGUCGUCGAGCCCUCCCGUAGUGGCCAGCACAUGAGGAUCACCCAUGUAGAAGGUGGCUGUAGUC | 20.1 nM | 38.5 nM |  | 
AUCGGAAUGUAGAAGGGUGACAUGAGGAUCACCCAUGUUCAAAUGCGUUUUUCGGUAAUUGAUCCACAGGAUAUACUGUCCGUG |  |  | 631 nM | 485 nM
AGGUAAGAGUUAAUUGUGACGGUGAGAAGGCAAAUGGUUGUGAUUAACAUGAGGAUCACCCAUGUUGAGGAUAUCACCACCAUC | 29.5 nM | 137 nM |  | 
